Measured values as given in ChEMBL document CHEMBL1144689, “Antileukemic activity of genistein, a major isoflavone present in soy products” (J Nat Prod, 2008).
Active and inactive are the calls of the source. The calls are words filed in the database; no cut-off is given here.

Key:
L1210 [1] = test: Antileukemic activity against mouse L1210 cells at 2 uM after 24 hrs by clonogenic assay; assay type: functional
Procedure, shortened: (§1)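 Murine L1210 cells cultured in RPMI-1640 with 5% heat-inactivated FCS and 6 µM 2-mercaptoethanol. Log-phase cells at 2 × 10^4 cells/mL exposed to 1–20 µM for 12, 24 or 48 h, then drug removed by centrifugation. 100 cells plated in 0.45% soft agar with 10% serum. Colonies >50 cells counted at day 7. Result as % relative to untreated control. Triplicate, three repeats, mean ± SEM.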

L1210 [2] = test: Antileukemic activity against mouse L1210 cells at 2 uM after 48 hrs by clonogenic assay; assay type: functional; procedure, shortened: as §1
L1210 [3] = test: Antileukemic activity against mouse L1210 cells at 5 uM after 12 hrs by clonogenic assay; assay type: functional; procedure, shortened: as §1
L1210 [4] = test: Antileukemic activity against mouse L1210 cells at 5 uM after 24 hrs by clonogenic assay; assay type: functional; procedure, shortened: as §1
L1210 [5] = test: Antileukemic activity against mouse L1210 cells at 5 uM after 48 hrs by clonogenic assay; assay type: functional; procedure, shortened: as §1
L1210 [6] = test: Antileukemic activity against mouse L1210 cells at 10 uM after 12 hrs by clonogenic assay; assay type: functional; procedure, shortened: as §1
L1210 [7] = test: Antileukemic activity against mouse L1210 cells at 10 uM after 24 hrs by clonogenic assay; assay type: functional; procedure, shortened: as §1
L1210 [8] = test: Antileukemic activity against mouse L1210 cells at 10 uM after 48 hrs by clonogenic assay; assay type: functional; procedure, shortened: as §1
L1210 [9] = test: Antileukemic activity against mouse L1210 cells at 20 uM after 12 hrs by clonogenic assay; assay type: functional; procedure, shortened: as §1
L1210 [10] = test: Antileukemic activity against mouse L1210 cells at 20 uM after 24 hrs by clonogenic assay; assay type: functional; procedure, shortened: as §1
L1210 [11] = test: Antileukemic activity against mouse L1210 cells at 20 uM after 48 hrs by clonogenic assay; assay type: functional; procedure, shortened: as §1
L1210 [12] = test: Growth inhibition of mouse L1210 cells after 24 hrs; assay type: functional
Procedure, shortened: (§2)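 For L1210 (RPMI-1640, 5% heat-inactivated FCS, 6 µM 2-mercaptoethanol), log-phase cultures at 2 × 10^4 cells/mL were given 1–20 µM for 12, 24 or 48 h. Coulter particle counter counts were expressed as % growth inhibition versus untreated control. IG50 was taken at 24 h. Triplicate, three repeats, mean ± SEM.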

L1210 [13] = test: Antileukemic activity against mouse L1210 cells after 24 hrs by clonogenic assay; assay type: functional; settings: L1210, 24 h, read-out: LC50 (the source's name)
Procedure, shortened: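 Murine L1210 grown in RPMI-1640 with 5% heat-inactivated FCS and 6 µM 2-mercaptoethanol. Log-phase cells at 2 × 10^4 cells/mL exposed to 1–20 µM for 24 h. Drug removed by centrifugation. 100 cells plated in 0.45% soft agar with 10% serum for 7 days, and colonies (>50 cells) counted. Loss is relative to untreated control. Triplicates, three experiments, mean ± SEM.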

HL-60 [14] = test: Growth inhibition of human HL60 cells at 5 uM after 48 hrs; assay type: functional; settings: HL-60, 48 h, read-out: GI
Procedure, shortened: (§3)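 Human leukemic cells (RPMI-1640, 10% heat-inactivated FBS), log phase, seeded at 2 × 10^4 cells/mL. Exposed to 1, 2, 5, 10 or 20 µM (DMSO stock). Cell number counted with a Coulter particle counter at 48 h. Growth inhibition as % of untreated control. IG50 is the concentration giving 50% inhibition. Triplicate, three repeats, mean ± SEM.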

MOLT-3 = test: Growth inhibition of human MOLT3 cells at 2 uM after 48 hrs; assay type: functional; settings: MOLT-3, 48 h, read-out: GI; procedure, shortened: as §3
L1210 [15] = test: Antileukemic activity against mouse L1210 cells at 1 uM after 24 hrs by clonogenic assay; assay type: functional; procedure, shortened: as §1
L1210 [16] = test: Growth inhibition of mouse L1210 cells at 20 uM after 24 hrs; assay type: functional; settings: L1210, 24 h, read-out: GI; procedure, shortened: as §2
L1210 [17] = test: Growth inhibition of mouse L1210 cells at 20 uM after 48 hrs; assay type: functional; settings: L1210, 48 h, read-out: GI; procedure, shortened: as §2
[18] = Elimination half life in human plasma; assay type: ADME, organism-based
Plasma = test: Drug concentration in human plasma; assay type: ADME, cell-free; settings: read-out: Drug uptake
Raji = test: Growth inhibition of human Raji cells at 5 uM after 48 hrs; assay type: functional; settings: read-out: GI; procedure, shortened: as §3
[19] = Growth inhibition of human KG1a cells at 5 uM after 48 hrs; assay type: functional; settings: KG-1a; procedure, shortened: as §3
HL-60 [20] = test: Induction of p57KIP2 re-expression in human HL60 cellular RNA at 1 to 20 uM after 48 hrs by RT-PCR; assay type: functional, cell-based
Procedure, shortened: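 HL-60 cells treated 48 h with 1–20 µM. p57KIP2 transcript detected by RT-PCR against 18S rRNA reference, with cycles set in the exponential phase. Products resolved on 2% agarose with ethidium bromide staining. Repeated twice.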

L1210 [21] = test: Induction of p15CDKN2B re-expression in mouse L1210 cells at 1 to 20 uM after 24 hrs by RT-PCR; assay type: functional, cell-based
Procedure, shortened: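 Murine L1210 cells exposed to 1–20 µM for 24 h. RNA analysed by RT-PCR for p15CDKN2B, with 18S rRNA as reference. Cycle number set within the exponential phase. Products run on 2% agarose and stained with ethidium bromide. Repeated twice.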

Mus musculus = organism: Mus musculus; test: Toxicity in mouse L1210 cells transplanted CD2F1 mouse assessed as increase in survival time at 0.5% treated with diet for 10 days; assay type: organism-based; settings: in vivo, po, 240 h
Procedure, shortened: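 Male CD2F1 mice, 24–28 g, n = 11 per group, on a 2016 diet with or without 0.5% supplement, adapted over 10 days. Then injected i.v. with 10^4 L1210 cells (0.1 mL), passaged weekly i.p. as ascites. Diet continued. Survival checked 2–3 times daily and increase in life span calculated. Toxicity assessed by body weight loss.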

[22] = Half life in CD2F1 mouse; assay type: ADME, organism-based; settings: in vivo

O=c1c(-c2ccc(O)cc2)coc2cc(O)cc(O)c12 [GENISTEIN]
Activity (L1210 [1]): 13%
Activity (L1210 [2]): 8.9%
Activity (L1210 [3]): 44%
Activity (L1210 [4]): 16%
Activity (L1210 [5]): 32.9%
Activity (L1210 [6]): 94%
Activity (L1210 [7]): 63%
Activity (L1210 [8]): 81.1%
Activity (L1210 [9]): 100%
Activity (L1210 [10]): 97%
Activity (L1210 [11]): 99.7%
IG50 (L1210 [12]): 18.5 µM
CC50 (L1210 [13]): 6.5 µM
inhibition of growth at 5 µM (HL-60 [14]): > 10%
inhibition of growth at 2 µM (MOLT-3): > 10%
Activity (L1210 [15]): 6%
inhibition of growth at 20 µM (L1210 [16]): 66.7%
inhibition of growth at 20 µM (L1210 [17]): 93.1%
half-life [18]: 15 h
concentration (Plasma): 4 µM
inhibition of growth at 5 µM (Raji): > 10%
inhibition at 5 µM [19]: > 10%
Activity (HL-60 [20]): Active
Activity (L1210 [21]): Active
Survival (Mus musculus): 187 h
half-life [22]: < 0.25 h
